In brackets after ≈: the same amount, converted by molar mass.
Legend:
[1] = Stability of the compound in pH 7.1 buffer assessed as parent compound remaining measured after 24 hrs at 100 degC; type: physicochemical; conditions: read-out: Stability
[2] = Ratio of solubility of the compound in pH 7.1 buffer measured after 24 hrs to IC50 for antagonist activity at recombinant human TAS2R8 expressed in cells co-expressing Galpha16gust44 assessed as inhibition of andrographolide-induced intracellular calcium level; type: cell-based
[3] = Solubility of the compound in pH 7.1 buffer measured after 24 hrs; type: physicochemical
[4] = Stability of the compound in pH 2.8 buffer assessed as parent compound remaining measured after 24 hrs at 100 degC; type: physicochemical; conditions: read-out: Stability
[5] = target: T1, Taste receptor type 2 member 8 (Homo sapiens, UniProt Q9NYW2); test: Antagonist activity at recombinant human TAS2R8 stably expressed in cells co-expressing Galpha16gust44 assessed as inhibition of andrographolide-induced intracellular calcium level measured for 100 secs by fluo-4 dye based FLIPR assay; type: functional, cell-based
T1 sequence (Q9NYW2 whole entry): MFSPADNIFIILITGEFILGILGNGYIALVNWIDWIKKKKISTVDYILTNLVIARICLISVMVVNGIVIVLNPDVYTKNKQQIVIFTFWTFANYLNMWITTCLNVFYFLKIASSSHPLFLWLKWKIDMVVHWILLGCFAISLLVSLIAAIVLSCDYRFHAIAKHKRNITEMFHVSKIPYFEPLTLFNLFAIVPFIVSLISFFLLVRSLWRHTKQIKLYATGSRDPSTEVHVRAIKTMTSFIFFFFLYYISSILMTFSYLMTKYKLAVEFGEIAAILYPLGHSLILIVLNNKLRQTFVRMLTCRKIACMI
In short: (§1)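 Recombinant cells stably expressing G16t44 chimera and TAS2R8 (clones isolated by limiting dilution), plated 24 h before assay; loaded with fluo-4 in PBS 60 min, washed, rested 15 min in dark at RT. Andrographolide agonist at its EC80, premixed with antagonist and added together; final DMSO 0.5%. Baseline read 10 s, then fluorescence followed 100 s on FLIPR.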

[6] = Drug metabolism in pH <6.5 buffer assessed as S6821 formation measured under room temperature
[7] = target: T2, Taste receptor type 2 member 8 (Homo sapiens) (UniProt Q9NYW2); test: Antagonist activity at recombinant human TAS2R8 stably expressed in cells co-expressing Galpha16gust44 assessed as inhibition of andrographolide-induced intracellular calcium level at 10 uM measured for 100 secs by fluo-4 dye based FLIPR assay relative to control; type: functional, cell-based; in short: as §1
T2 sequence (whole entry): T1 sequence (Q9NYW2 whole entry)

Structure (SMILES)	IC50 [5] [µM]	other results
Cc1noc(C)c1Cn1cc(N2C(=O)[C@H](CO)N(Cc3cccc(O)c3)C2=O)cn1		remaining at 24 h [1]: 2%; Ratio [2]: 57600; solubility at 24 h [3]: 2480 µM (≈ 1020 µg/mL); remaining at 24 h [4]: 53%
Cc1noc(C)c1Cn1cc(N2C(=O)CN(Cc3ccccc3)C2=O)cn1	0.2	remaining at 24 h [1]: 60%; solubility at 24 h [3]: 70 µM (≈ 25.6 µg/mL); remaining at 24 h [4]: > 99%
Cc1noc(C)c1Cn1cc(N2C(=O)N(Cc3cccc(O)c3)C3(CCC3)C2=O)cn1	0.04	remaining at 24 h [1]: 98%; Ratio [2]: 77; solubility at 24 h [3]: 3 µM (≈ 1.26 µg/mL); remaining at 24 h [4]: 97%
Cc1noc(C)c1Cn1cc(N2C(=O)CN(Cc3ccc(O)cc3)C2=O)cn1	0.04	
Cc1noc(C)c1Cn1cc(N2C(=O)N(Cc3cccc(O)c3)C3(CC3)C2=O)cn1		remaining at 24 h [1]: 96%; Ratio [2]: 1550; solubility at 24 h [3]: 31 µM (≈ 12.6 µg/mL); remaining at 24 h [4]: > 99%
Cc1noc(C)c1CN1CC(=O)N(c2cnn(Cc3c(C)noc3C)c2)C1=O	0.4	
COC(=O)c1cccc(CN2CC(=O)N(c3cnn(Cc4c(C)noc4C)c3)C2=O)c1	0.1	
Cc1noc(C)c1Cn1cc(N2C(=O)CNC2=O)cn1	0.9	
Cc1noc(C)c1Cn1cc(N2C(=O)CN(Cc3ccccc3F)C2=O)cn1	0.1	Ratio [2]: 600; solubility at 24 h [3]: 51 µM (≈ 19.6 µg/mL)
Cc1noc(C)c1Cn1cc(N2Cc3ccccc3C2=O)cn1	9	
Cc1noc(C)c1Cn1cc(N2CCN(Cc3ccccc3)C2=O)cn1	1	
CNC(=O)c1cccc(CN2CC(=O)N(c3cnn(Cc4c(C)noc4C)c3)C2=O)c1	0.1	
Cc1noc(C)c1Cn1cc(N2C(=O)N(Cc3cccc(O)c3)C(C)(CO)C2=O)cn1 (stereo not drawn)	0.1	remaining at 24 h [1]: 43%; Ratio [2]: 2660; solubility at 24 h [3]: 356 µM (≈ 151 µg/mL); remaining at 24 h [4]: > 99%
Cc1noc(C)c1Cn1cc(N2C(=O)CN(CC3CCCCC3)C2=O)cn1	0.3	
Cc1noc(C)c1Cn1cc(N2C(=O)CN(Cc3ccccc3O)C2=O)cn1	0.1	
Cc1noc(C)c1Cn1cc(N2C(=O)c3ccccc3C2=O)cn1	0.2	remaining at 24 h [1]: 5%; solubility at 24 h [3]: 12 µM (≈ 3.87 µg/mL); remaining at 24 h [4]: 3%
Cc1noc(C)c1Cn1cc(N2C(=O)CN(CC3CCCO3)C2=O)cn1 (stereo not drawn)	1	
Cc1noc(C)c1Cn1cc(N2C(=O)[C@@H](C)N(Cc3cccc(O)c3)C2=O)cn1		remaining at 24 h [1]: 92%; Ratio [2]: 3390; solubility at 24 h [3]: 61 µM (≈ 24.1 µg/mL); remaining at 24 h [4]: > 99%
Cc1noc(C)c1Cn1cc(N2C(=O)C(=O)N(Cc3ccccc3)C2=O)cn1	2	
Cc1noc(C)c1Cn1cc(N2C(=O)CN(Cc3cccc(C(=O)O)c3)C2=O)cn1	2	
COc1ccccc1CN1CC(=O)N(c2cnn(Cc3c(C)noc3C)c2)C1=O	0.1	Ratio [2]: 267; solubility at 24 h [3]: 16 µM (≈ 6.33 µg/mL)
Cc1noc(C)c1Cn1cc(N2C(=O)CN(Cc3ccccn3)C2=O)cn1	1	
Cc1noc(C)c1Cn1cc(NC(=O)N(CC(=O)O)Cc2cccc(O)c2)cn1		Drug metabolism [6]: Metabolite detected
Cc1noc(C)c1Cn1cc(NS(=O)(=O)c2ccccc2)cn1	4	
Cc1noc(C)c1Cn1cc(N2C(=O)[C@H](C)N(Cc3cccc(O)c3)C2=O)cn1		remaining at 24 h [1]: 92%; Ratio [2]: 3750; solubility at 24 h [3]: 60 µM (≈ 23.7 µg/mL); remaining at 24 h [4]: > 99%
Cc1cc(CN2CC(=O)N(c3cnn(Cc4c(C)noc4C)c3)C2=O)n(C)n1	0.2	

More lines, main results first:

IC50 [5] [µM]	Structure (SMILES)	other results
1.1	COc1ncccc1C(=O)Nc1cnn(Cc2c(C)noc2C)c1	
0.4	Cc1noc(C)c1Cn1cc(NC(=O)c2cccc(O)c2)cn1	
1	Cc1noc(C)c1Cn1cc(NC(=O)c2ccccc2O)cn1	
0.7	COc1cccc(C(=O)Nc2cnn(Cc3c(C)noc3C)c2)c1	
2.3	Cc1noc(C)c1Cn1cc(NC(=O)c2ccccn2)cn1	
2	Cc1noc(C)c1Cn1cc(NC(=O)Nc2ccccc2)cn1	
0.4	Cc1noc(C)c1Cn1cc(NC(=O)CCc2ccccc2)cn1	
0.8	COc1cncc(C(=O)Nc2cnn(Cc3c(C)noc3C)c2)c1	
0.8	Cc1noc(C)c1Cn1cc(NC(=O)Cc2ccccc2)cn1	
1.9	COc1ccccc1C(=O)Nc1cnn(Cc2c(C)noc2C)c1	
1	COc1ccc(C(=O)Nc2cnn(Cc3c(C)noc3C)c2)cc1OC	
0.5	Cc1noc(C)c1Cn1cc(NC(=O)c2ccc(O)cc2)cn1	
1	Cc1noc(C)c1Cn1cc(NC(=O)NCc2ccccc2)cn1	
0.7	COc1ccc(C(=O)Nc2cnn(Cc3c(C)noc3C)c2)cc1	
3	Cc1noc(C)c1Cn1cc(NC(=O)c2ccc3ocnc3c2)cn1	
0.7	COc1cccc(C(=O)Nc2cnn(Cc3c(C)noc3C)c2)n1	
1.7 to 2	Cc1noc(C)c1Cn1cc(NC(=O)c2ccccc2)cn1	
0.3	COc1ccc(OC)c(C(=O)Nc2cnn(Cc3c(C)noc3C)c2)c1	
0.8	Cc1noc(C)c1Cn1cc(NC(=O)CCCc2ccccc2)cn1	
0.3	Cc1noc(C)c1Cn1cc(NC(=O)c2ccc3[nH]ccc3c2)cn1	
2.3	CCSc1ncccc1C(=O)Nc1cnn(Cc2c(C)noc2C)c1	inhibition [7]: 50%

Reference: ChEMBL document CHEMBL4342523, “Discovery and Development of S6821 and S7958 as Potent TAS2R8 Antagonists” (J Med Chem, 2020)
